# Measurements collected from several papers.
# Compare with care: the assays were run in different laboratories.
# Effect on: enzyme activity
# RET: Proto-oncogene tyrosine-protein kinase receptor Ret (RET, Homo sapiens, UniProt P07949)
Structure (SMILES),target,test,setting,remaining activity
CC(=O)Nc1cccc2c1CCN(C(=O)CCNC(=O)c1ccsc1)C2,RET,"inhibitor, radiometric",0.1 µM,104%
Cc1ccc(C(=O)Nc2ccc(CN3CCN(C)CC3)c(C(F)(F)F)c2)cc1C#Cc1cnc2cccnn12,"Proto-oncogene tyrosine-protein kinase receptor Ret (RET, Homo sapiens, UniProt P07949, M918T)",,23.5 nM,1.4%
COc1cc(NC(=O)Nc2cccc(Br)c2)cc2sc(NC(=O)c3ccccc3)nc12,RET,"inhibitor, radiometric",0.1 µM,153%
CC(C)(C)c1nc(-c2cccc(NS(=O)(=O)c3c(F)cccc3F)c2F)c(-c2ccnc(N)n2)s1,RET,"inhibitor, radiometric",1 µM,81%
CCN(CC)CCNC(=O)c1c(C)[nH]c(/C=C2\C(=O)Nc3ccc(F)cc32)c1C,RET,inhibitor,0.1 µM,22%
CCCOc1ccc(OC)c(F)c1C(=O)c1ccc(C(=O)N[C@@H]2CNC[C@H]2NC(=O)c2ccc3[nH]ncc3c2)cc1,RET,inhibitor,0.1 µM,98%
CC(C)(O)[C@H]1CC[C@H](Nc2ccc3ncc(-c4cccc(C(F)(F)F)c4)n3n2)CC1,RET,inhibitor,1 µM,86.9%
CCN(CC)c1ccc(C2=NNC(=O)CC2C)cc1[N+](=O)[O-] (stereo not shown),RET,inhibitor,10 µM,102%
COc1cc(NC(=O)Nc2ccc(Br)cc2)cc2sc(NC(=O)c3ccccc3)nc12,RET,"inhibitor, radiometric",0.1 µM,120%
Cc1cnc(NC2CCOCC2)nc1-n1cnc(C(=O)NC(CN)c2cc(F)cc(Cl)c2)c1 (stereo not shown),"Proto-oncogene tyrosine-protein kinase receptor Ret (RET, Homo sapiens, UniProt P07949, V804L)","inhibitor, radiometric",1 µM,93%
O=C(Nc1cnn(-c2csc(C(=O)NC3COC3)c2)c1)Nc1ccccc1Cl,RET,inhibitor,5 µM,97.8%
COc1cccc(NC(=O)Nc2c(-c3ccc(Cl)cc3)nn(-c3ccc(F)cc3)c2N)c1,RET,"inhibitor, radiometric",0.1 µM,110%
Cc1[nH]c(/C=C2\C(=O)Nc3ccc(F)cc32)c(C)c1C(=O)N[C@H]1CCN(C(=O)N(C)C)C1,RET,inhibitor,1 µM,11%
